In the RNAGym collection of RNA variant scans (doi:10.1126/science.aae0568):
Variants at the floor of the assay were thinned out.

B1: tRNA (parent)
chain: GUUCCGUUGGCGUAAUGGUAACGCGUCUCCCUCCUAAGGAGAAGACUGCGGGUUCGAGUCCCGUACGGAACG

Variants of: B1
Test: yeast fitness relative to wild type (ratio to wild type); higher = fitter; tRNA-Arg(CCU), competitive growth, 37 C, YPD
Outline: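 For this measurement, the tRNA-Arg(CCU) gene was varied by chemical synthesis at a 3% per-site mutation rate across 69 sites, and each variant was placed at the native genomic locus in Saccharomyces cerevisiae. The pooled strains went through a 24-hour competition in YPD at 37°C in six parallel replicates, with amplicons from start and end populations read by 100-nucleotide paired-end sequencing. Darwinian fitness relative to wild type followed from the change in each genotype's frequency. Genotypes needed ≥ 100 starting reads, and estimates < 0.5 were set to 0.5.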

| Variant | yeast fitness |
| --- | --- |
| U7A U16C A21U U26A | 0.537 |
| U19C C60A | 0.547 |
| C61A C62U A65U A69C | 0.52 |
| C5G G9C C33A U35C C46U C49U G52C C61U C66U | ≤ 0.5 |
| U2C U3C U19A | 0.629 |
| G9C G48C | 0.695 |
| U8C U16A A21G | ≤ 0.5 |
| G44C G58C | 0.919 |
| U13A C29G A43G | ≤ 0.5 |
| C27A A43C A69C | 0.748 |
| U7G A65G C66U | 0.876 |
| C5G A15U U28C | ≤ 0.5 |
| U53A A69U | 0.891 |
| G25A G48A A70U | 0.81 |
| C22U A40G | 0.834 |
| U54C G68A | 0.937 |
| G6A C33G C55G C61G | ≤ 0.5 |
| G6C U26C A43C A57G C66U | ≤ 0.5 |
| C4A A20C C27U G50A | 0.597 |
| U13C A21G C31G A45G | 0.619 |
| A20C A37C | 0.762 |
| U8G A42U A43C | 0.51 |
| U7A G23C C31U | ≤ 0.5 |
| G9C C27U G58C | 0.639 |

| Variant | yeast fitness |
| --- | --- |
| U47A G48A | 0.867 |
| C46U C49A C55U | 0.678 |
| C30U C46A G51A | 0.608 |
| C11A C31G A42U G67A | ≤ 0.5 |
| C5U C34G U64A | ≤ 0.5 |
| C4A G48C | 0.749 |
| C24U A45C U47A G63A | ≤ 0.5 |
| A14U G17C C24A C30G C62A A70U | ≤ 0.5 |
| C11U C22A A40U C46U C61U | ≤ 0.5 |
| C4A C5A C22A U28G C33G A57G | ≤ 0.5 |
| C30G G50U C66U | 0.573 |
| C5U U32C U35C C49G | ≤ 0.5 |
| U16C C49G C62U | 0.528 |
| U28C G52C A65C | 0.596 |
| U2A G12A C30A A43U A57G C60A G67A | ≤ 0.5 |
| G17C C46A A65C | ≤ 0.5 |
| A21C A40C | 0.734 |
| C4G C24U A42C C46A U54A | 0.623 |
| G41C C62G | 0.597 |
| G25A C34A A36C G51C | ≤ 0.5 |
| U7G C30U U47A | ≤ 0.5 |
| A21C G25C U26G U59A G63C G68U | ≤ 0.5 |
| C5U G12C U13A | ≤ 0.5 |
| A14G C29U | 0.988 |

| Variant | yeast fitness |
| --- | --- |
| G12C U13C A20C C24G G39C G68C | 0.511 |
| C24A U26G C30G A43U C62U | 0.549 |
| G6A U35A A40U G41C C49A | ≤ 0.5 |
| U16G U28G C34U C49U G63C | ≤ 0.5 |
| C11U U13G U19A C22G G25A C61A | ≤ 0.5 |
| G10A G56A C60U | ≤ 0.5 |
| C61G G63A A70U | 0.562 |
| A21U U35C G51C | ≤ 0.5 |
| A43C G56A C61A | 0.525 |
| C4U C22U A42C | ≤ 0.5 |
| C5A U13G | 0.841 |
| A20U U26C C33A C62A A69U | ≤ 0.5 |
| U19G C61G | 0.575 |
| A37C C60G | 0.562 |
| C34A G41A C55G C66U | ≤ 0.5 |
| A20U G23A G63A A70U | ≤ 0.5 |
| C5U G18C G52C | ≤ 0.5 |
| U8A C49G A57C | ≤ 0.5 |
| G25A A43U C61A | 0.765 |
| U3A A36U A37G | ≤ 0.5 |
| U19A U28C A69C | 0.674 |
| C55G U59A A70G | 0.731 |
| C29U C49A | 0.592 |
| A14G A42U C62U A70C | ≤ 0.5 |

| Variant | yeast fitness |
| --- | --- |
| U7C A15U C29A G38C | ≤ 0.5 |
| C11U A21G A37U G41A | ≤ 0.5 |
| C5A A21U | 0.621 |
| U26A C49U G56A | 0.706 |
| A14G U32A | 0.554 |
| U32G G48C G58C | ≤ 0.5 |
| C5A A65C | 0.839 |
| A42U A57U C61U | ≤ 0.5 |
| A14G C30U | 0.81 |
| A45C G63A A69U | 0.793 |
| A15G G44C G68U | ≤ 0.5 |
| U16A C30U A57U | ≤ 0.5 |
| G12C U59C C60A | ≤ 0.5 |
| C24U U47A G48C U54G A65C | ≤ 0.5 |
| U28A C30G U59C | ≤ 0.5 |
| C5G G51A G68C | ≤ 0.5 |
| G38A G58C A70U | 0.748 |
| U7A C29A U47C G58A C61G A70U | 0.588 |
| C5U C34U C55G | ≤ 0.5 |
| G23A A43U A65U | ≤ 0.5 |
| U2C A70C | 0.972 |
| U26G C29A | 0.578 |
| C5A A20U | 0.781 |
| G6A C46G G51A | 0.637 |

| Variant | yeast fitness |
| --- | --- |
| G17A A21G U28G | 0.608 |
| U8C C24A U35G G52A U64A | ≤ 0.5 |
| A43U G56C | 0.702 |
| U7C A14G A43G A69C | ≤ 0.5 |
| C4U A42U | 0.944 |
| G9A G44C C66U | 0.552 |
| C49U G56A G67A | 0.593 |
| C24U G39A A65U | 0.528 |
| G9C C46G | 0.735 |
| A21U C22A G50C | 0.575 |
| U13C C24U C34U | ≤ 0.5 |
| G12C C27G U35A G52A A57G A69U A70U | ≤ 0.5 |
| U2A A14C A37C | ≤ 0.5 |
| C22G C31G G67A | 0.615 |
| C5A A36G C66U | 0.655 |
| C4A C11G | 0.769 |
| C5U G25A C49U | 0.802 |
| C29G A40U G58A | ≤ 0.5 |
| G23A C31A A69C | ≤ 0.5 |
| U19C G38C G44C C46A | 0.872 |
| G6A C24U C31A A43C G58C U64G | ≤ 0.5 |
| C29G G38A | 0.614 |
| A43U C55A A65U A70G | 0.56 |
| G17A C30G A40G C60A | 0.678 |

| Variant | yeast fitness |
| --- | --- |
| C49U C55G | 0.885 |
| A36G A37C A45C C46G | 0.554 |
| U8C U28G A40U | 0.588 |
| G6C A42U | 0.739 |
| C22G G50A | 0.837 |
| C33U A36C | 0.517 |
| C55G A69U | 0.636 |
| G9A A15U C31G U53A C55U A57C C60G G67C | ≤ 0.5 |
| C33U C34U G39C | 0.605 |
| A43U C66A | 0.619 |
| C31U C46G G50A C61U | 0.649 |
| U16G G39C G56C | ≤ 0.5 |
| U3C G38C A40G | 0.501 |
| G38C A69U A70U | ≤ 0.5 |
| U8G A69U | 0.575 |
| A21C C30A A42C G48C C49U U54C | 0.598 |
| G9C U13A U59A | 0.718 |
| C4G C11U A14U C30G A69U | ≤ 0.5 |
| A14C C24U U35C C46G G52A C61A | 0.535 |
| C11A G25C C29U | ≤ 0.5 |
| U8C C24U A42U G52C | ≤ 0.5 |
| C24G C49U C55G G58A | 0.764 |
| A14U G25A | 0.686 |
| C4G A43U G44C | 0.531 |

| Variant | yeast fitness |
| --- | --- |
| C4U U13A A14U C29U A37G | 0.581 |
| U8C C31U C46A C49A | ≤ 0.5 |
| C11U A20U U26C | ≤ 0.5 |
| A40C G41C C49A G68C | ≤ 0.5 |
| G10C G12C C46G C55U | ≤ 0.5 |
| A14U C30A A43U | ≤ 0.5 |
| C24A A42C U64C | ≤ 0.5 |
| G6C G39C G51A | 0.741 |
| A40U C61G G68C A70G | ≤ 0.5 |
| A37C A42C C66U | 0.712 |
| G23C C34U U47A G58C G67U | 0.533 |
| G23C U28C C29U A69C | ≤ 0.5 |
| G48A G52A | 0.976 |
| C11G A37U | ≤ 0.5 |
| C4A G23A A40C | ≤ 0.5 |
| C30G A42C C55U | ≤ 0.5 |
| U3A U19A C61U A70U | 0.551 |
| U19A G39C | 0.742 |
| G18C A21U U26C G51C | 0.739 |
| C4G U8G C24A C31G G50A | 0.594 |
| A15G A20U G68A | 0.545 |
| G41A U53G U64A | ≤ 0.5 |
| C5G U59G G63C | ≤ 0.5 |
